# Bioassay records (PubChem BioAssay)
# HCT116 bCat-KO – beta-catenin-lacking colon tumor cell growth suppression | HCT116 beta-catenin knockout viability, CellTiter-Glo, 60 h; hits give low values | viability, % at 10 µM | 140,000 compounds, 1.5% hits | AID 818;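 active means viability at or under a set limit, the compound median less 4 SD, cut at about 6% in these data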;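 further: 0% = Hyamine 1622 control at 20 µM and 100% = untreated cell control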
# HUVEC prolif 384 – inhibitors of human endothelial cell proliferation; HUVEC proliferation, CellTiter-Glo luminescence, 72 h; hits give low values; viability, % at 10 µM (by protocol); 86,000 compounds, 1.1% hits; AID 648;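 active means viability at or below 30%; inactive means viability above 30%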;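 further: 100% = median luminescence of DMSO-only cell control wells on each plate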
# H69AR growth 86K – growth inhibitors of human H69AR lung tumor cells; 85,000 compounds, 6% hits; viability, % at 10 µM; H69AR lung tumor viability, ATP luminescence, 72 h; hits give low values; AID 598;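 active means viability at or below 40%; inactive means viability above 40%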;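 further: multidrug resistant small cell line overexpressing MRP-1 efflux transporter; 100% = mean luminescence of untreated control wells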
# PTEN del growth – PTEN-deleted cell growth suppression; HCT116 PTEN-null viability, CellTiter-Glo, 60 h; hits give low values; viability, % at 10 µM; 140,000 compounds, 1.2% hits; AID 827;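 active means viability at or below a set limit, 4 SD under the median of all tested compounds, cut at about 3.7% in these data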;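 further: PTEN knockout HCT116 line with beta catenin targeted HCT116 as companion control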
# Fibroblast inh – blocks proliferation of human lung fibroblasts | LL 47 human lung fibroblast viability, ATP luminescence; hits give low values | viability, % at 10 µM | 85,000 compounds, 1.1% hits;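 active means viability at or below 50% in the single dose screen; inactive means viability above 50%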;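 further: compound exposure lasted 72 h before the ATP readout; 100% = median luminescence of untreated cell-only wells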
#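 Times – overnight cell rest, 72 h compound treatment at 37 °C · Test system – human lung fibroblast line LL 47, low passage · Amount – 1,150 cells in each well · Controls – cell-only wells, no compound · Doses – 0.1% DMSO in all compound wells · Measured by – CellTiter-Glo luminescence · Buffer or medium – IMEM plus 15% FBS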
# * marks the source's active call; other numbers are inactive results; nt = not tested or not shown. The entries come from a sample that favours hits as a whole.
SMILES,HCT116 bCat-KO,HUVEC prolif 384,H69AR growth 86K,PTEN del growth,Fibroblast inh
CC(=O)c1sc(Nc2nc(C)cc(C)n2)nc1C,83.8,81.3,28.6*,79.3,98.5
CCC1=Nc2cc(C(=O)NCCCOC(C)C)ccc2Sc2ccccc21,88.3,58.8,26.4*,89.9,55.7
Cn1c(=O)c(C(=O)Nc2cnccn2)c(O)c2ccccc21,nt,97.8,0.6*,nt,104.0
CCCS(=O)(=O)c1c(S(=O)(=O)CCC)c2cc(CC)ccn2c1C(=O)OC,83.6,102.5,24.2*,80.5,91.1
Cc1nc(NCc2ccco2)c2c3c(sc2n1)CCC3,59.4,20.8*,47.0,59.6,61.9
CC(C)=NNC(=O)CN1C(=O)NC2NC(=O)NC21 (stereo not given),95.6,nt,nt,95.8,nt
CC1(C)N=C(SCC(=O)Nc2ccc(Cl)cc2)C(c2ccccc2)=N1,64.9,84.2,50.3,72.1,93.8
CCOC(=O)c1[nH]c(C)c(C(=O)c2ccc(C)cc2)c1C,14.0,41.4,28.8*,nt,46.2*
COc1cccc2c(C)nc(Nc3nc(CSc4nnc(C)s4)cc(=O)[nH]3)nc12,69.2,45.8,59.7,71.2,nt
CCC1Oc2ccc(C)cc2N(CC(=O)N(Cc2ccc(C)o2)C2CC(C)(C)NC(C)(C)C2)C1=O (stereo not given),21.2,73.2,32.5*,11.9,83.5
Cc1nc(CNS(=O)(=O)c2ccccc2F)cs1,85.2,93.0,96.1,92.6,97.7
O=C(C1CCCN(Cc2ccccc2)C1)N1CCc2ccccc2C1 (stereo not given),75.8,94.0,87.2,89.4,94.7
O=C1c2ccccc2C(=O)C1c1ccc2ccccc2n1,86.0,38.5,28.1*,80.3,62.2
N#CC(=C1CCCC1)c1nc(-c2ccccc2O)cs1,67.0,80.3,28.9*,61.9,88.0
CCOC(=O)CN1C(=O)C(O)(CC(=O)c2ccco2)c2ccccc21 (stereo not given),78.7,107.5,25.7*,71.7,100.5
COc1ccc(-n2nc(C(=O)NCC(=O)Nc3ccccn3)c3ccccc3c2=O)cc1Cl,8.8,nt,nt,4.5,nt
Cc1ccc(C)c(CSc2nnc(CCN)o2)c1,75.7,54.5,31.1*,87.0,70.9
CCCCCn1c(N)c(-c2nc3ccccc3s2)c2c([N+](=O)[O-])nn(C)c(=O)c21,26.6,53.5,14.6*,8.1,59.7
CCOC(=O)N1CCC(NC(=O)c2ccc3c(c2)N(Cc2ccccc2)CCS3)CC1,55.4,83.7,45.1,68.5,87.9
CCN(CC)CCNC(=O)c1cc2c(-c3ccc(Cl)cc3)nn(C)c2s1,1.5*,2.8*,2.5*,1.1*,21.3*
CCOC(=O)C1=C(c2ccccc2)N=c2s/c(=C\c3cccc(O)c3)c(=O)n2C1c1cccs1 (stereo not given),1.5*,nt,nt,1.5*,nt
COc1ccc(OC)c(N2C(N)=C(C#N)C(c3ccc(OC)c(O)c3)C3=C2CC(C)(C)CC3=O)c1 (stereo not given),nt,86.2,15.6*,nt,96.6
Cc1cc(=O)oc2ccc(OCC(=O)N3CCC(C)CC3)cc12,105.9,102.0,81.9,113.5,94.2
C(=C\c1ccccc1)/CSc1nnc(-c2ccccc2)n1Cc1ccco1,10.3,43.2,17.9*,12.4,47.2*
C=CCn1c(SCC(=O)NCc2ccc3c(c2)OCO3)nc2scc(-c3ccccc3)c2c1=O,77.8,82.8,66.3,79.2,102.0
SMILES,HCT116 bCat-KO,HUVEC prolif 384,H69AR growth 86K,PTEN del growth,Fibroblast inh
COc1cccc(/C=N/n2c(SC)nnc2-c2ccccc2)c1O,38.8,51.0,23.2*,31.2,89.3
COc1ccc(C)cc1NC(=O)CN(Cc1nnc(-c2ccc(Cl)cc2)o1)C1CCCC1,70.5,102.0,2.4*,68.8,82.4
C1=C(c2ccc(-c3ccccc3)cc2)Nc2ncnn2C1c1ccco1 (stereo not given),84.1,81.9,18.4*,83.7,101.5
O=C(Nc1ccccc1C(=O)Nc1ccc2c(c1)OCO2)c1ccco1,95.9,77.0,34.4*,92.3,90.0
CCOC(=O)c1c(NC(=S)NC(=O)c2ccc(Cn3cc(Cl)cn3)o2)sc2c1CCCCC2,2.4*,nt,nt,5.8,nt
CC(C)OC(=O)c1nn2c(C(F)(F)F)cc(-c3ccco3)nc2c1Cl,91.3,90.9,82.8,94.4,93.2
CSc1cccc(NC(=O)/C=C/c2cccc(Cl)c2)c1,96.7,nt,nt,92.4,nt
COc1ccc(OC)c(/C=C/C(=O)c2ccc(Cl)cc2)c1,2.9*,nt,nt,3.1*,nt
CCOC(=O)N1CCN(C(=O)c2ccc3c(c2)sc2nc(-c4ccc(OC)cc4)cn23)CC1,95.1,nt,nt,84.7,nt
[O-][N+]1=c2ccc(Nc3ccccc3)cc2=NC12CCCCC2,1.6*,4.6*,1.2*,1.1*,12.9*
CCOC(=O)c1ccccc1NC(=O)CSc1nnc(COc2ccccc2)n1CC,76.3,77.7,85.1,77.5,97.9
CC(=O)[C@H]1CC[C@H]2[C@@H]3CCC4=CC(=O)CC[C@]4(C)[C@H]3CC[C@]12C,22.4,31.8,28.9*,43.8,90.0
CCOC(=O)c1ccc(Oc2cc(C)nc(SC)n2)cc1,18.6,62.4,22.4*,16.5,80.2
Cc1ccc(N2CC(C(=O)Nc3nnc(SCC(=O)Nc4nc(C)cs4)s3)CC2=O)cc1 (stereo not given),87.1,nt,nt,91.6,nt
CCS(=O)(=O)Nc1ccc(C(=O)CC2(O)C(=O)Nc3ccccc32)cc1 (stereo not given),99.4,100.7,81.0,98.9,100.2
O=S(=O)(c1cccc(-c2nc3ccccc3s2)c1)N1CCOCC1,90.0,101.0,95.5,85.8,98.2
CCCN(CCC)C(=O)CCSCCC(=O)N(CCC)CCC,95.1,nt,nt,91.8,nt
CC(C)c1ccc(C(=O)CC2(O)C(=O)N(CN3CCOCC3)c3ccccc32)cc1 (stereo not given),67.1,87.7,70.7,67.0,102.2
CCN1CCCC1CN(Cc1cc2ccc(C)cc2[nH]c1=O)C(=S)Nc1cccc(OC)c1 (stereo not given),3.5*,nt,nt,2.5*,nt
COc1ccc(C(=O)c2c[nH]c(C(=O)NCc3cccs3)c2)cc1,106.7,nt,nt,94.5,nt
CCOC(=O)COC(=O)c1ccc(Oc2cc(C)nc(SC)n2)cc1,85.0,97.3,94.7,102.0,99.7
Cc1cc(Cl)c(S(=O)(=O)N2CCN(c3ccc(F)cc3)CC2)cc1OCC(=O)NC1CCCCC1,9.2,78.7,36.1*,12.4,93.8
CC1CCCC(C)N1C(=O)CSc1nnc(-c2c[nH]c3ccccc23)o1 (stereo not given),75.8,79.6,83.1,84.1,89.2
OC1(Cc2ccn[nH]2)CCCCC1,87.6,27.7*,101.6,101.2,104.3
O=C1C2=C(NC(=S)NC2c2ccc(Cl)cc2)NC(c2ccc(Cl)cc2)N1c1ccc(Cl)cc1 (stereo not given),13.2,7.6*,0.1*,22.4,97.8
N#CC(c1ccccc1)N(CCCCl)C(=O)c1ccc(Br)cc1 (stereo not given),76.8,nt,nt,77.9,nt
O=C(CSc1nc2ncc(Br)cc2[nH]1)Nc1ccc2c(c1)OCO2,83.5,74.7,2.5*,95.2,103.8
C/C(=N\NC(=O)C(C)Oc1ccc([N+](=O)[O-])cc1)c1ccccn1 (stereo not given),4.6*,nt,nt,6.4,nt
O=C(c1ccc2c(c1)N(Cc1ccccc1)C(=O)c1ccccc1S2)N1CCCC1,86.7,102.4,29.1*,83.1,96.4
Cc1cc(=O)[nH]c(N/N=C/c2ccccn2)n1,11.3,nt,nt,12.8,nt
